Data set [1] concerns the target T1, Integrin alpha-4/beta-1 (Homo sapiens, UniProt P05556+P13612). Kind of data set: Inhibition of europium labeled human VCAM1/Fc chimera binding to human VLA-4 alpha-4-beta-1 expressed in Chinese hamster 4B4 cells by fluorimetric assay. Format: cell-based.
The target of data set [2] is T1, Integrin alpha-4/beta-1. The data set is described as follows: Inhibition of europium labeled human VCAM1/Fc chimera binding to human VLA-4 alpha-4-beta-1 expressed in Chinese hamster 4B4 cells in presence of 3% HSA by fluorimetric assay. In kind it is cell-based. Put shortly: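 CHO-K1 4B4 cells transfected with human α4 and β1, plated at 3 × 10⁵ cells/mL and cultured 2 days, washed with HEPES pH 7.5 buffer containing Ca, Mg, Mn. Compound plus Eu-labeled human VCAM-1/Fc (final 1 nM), with or without human serum albumin, 60 min at room temperature; washed, Eu time-resolved fluorescence read; duplicates.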

Data set [3] can be described thus: Drug level in BALB/c mouse serum at 10 mg/kg, po after 15 mins. In kind it is ADME, organism-based. Also noted: dose 10 mg/kg, route oral. Conditions: read-out: Drug uptake. Put shortly:
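Serum (final 0.01-10%) assayed in the VLA-4/VCAM-1 binding assay, and concentration estimated from a calibration curve of compound spiked into untreated mouse serum.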

A further data set is described as follows: in vivo. The following applies: rat, plasma.
Data set [4] can be described thus: Oral bioavailability in rat. The following applies: in vivo.
Data set [5] in a line: Half life in Sprague-Dawley rat at 10 mg/kg, iv. Also noted: dose 10 mg/kg, route intravenous. Format: ADME, organism-based. The following applies: in vivo.
A short description of data set [6]: Clearance in Sprague-Dawley rat at 10 mg/kg, iv. In kind it is ADME, organism-based. Conditions: in vivo. Also noted: dose 10 mg/kg, route intravenous.
Data set [7] can be described thus: Volume of distribution at steady state in Sprague-Dawley rat at 10 mg/kg, iv. Format: ADME, organism-based. Also noted: dose 10 mg/kg, route intravenous. The following applies: in vivo, read-out: Vdss.
The nature of data set [8]: Protein binding in plasma.
Data set [9] deals with Integrin alpha-4/beta-7 (Homo sapiens) (UniProt P13612+P26010). Conditions: at 4 µg/mL.

T1 sequence (P05556 whole entry): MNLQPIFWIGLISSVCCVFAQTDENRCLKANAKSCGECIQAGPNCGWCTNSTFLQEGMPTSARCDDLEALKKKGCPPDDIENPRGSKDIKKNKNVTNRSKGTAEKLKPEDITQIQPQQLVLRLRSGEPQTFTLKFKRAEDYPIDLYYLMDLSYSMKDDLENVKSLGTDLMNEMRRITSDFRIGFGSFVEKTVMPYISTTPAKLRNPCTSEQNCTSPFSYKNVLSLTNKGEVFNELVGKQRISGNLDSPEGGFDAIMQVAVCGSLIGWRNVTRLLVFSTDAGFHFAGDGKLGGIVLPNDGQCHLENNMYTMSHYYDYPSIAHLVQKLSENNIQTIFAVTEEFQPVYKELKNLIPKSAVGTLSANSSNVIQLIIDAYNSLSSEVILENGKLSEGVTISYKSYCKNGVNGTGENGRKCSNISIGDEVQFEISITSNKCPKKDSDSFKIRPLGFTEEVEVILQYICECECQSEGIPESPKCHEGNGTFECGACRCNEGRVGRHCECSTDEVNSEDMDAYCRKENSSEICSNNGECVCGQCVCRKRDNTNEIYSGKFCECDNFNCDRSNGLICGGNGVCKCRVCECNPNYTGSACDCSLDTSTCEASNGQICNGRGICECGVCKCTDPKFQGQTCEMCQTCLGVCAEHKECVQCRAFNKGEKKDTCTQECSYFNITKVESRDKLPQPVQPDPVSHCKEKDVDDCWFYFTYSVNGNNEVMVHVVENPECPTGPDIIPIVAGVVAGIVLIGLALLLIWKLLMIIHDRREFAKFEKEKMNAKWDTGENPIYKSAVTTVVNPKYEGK
T1 sequence (P13612 whole entry): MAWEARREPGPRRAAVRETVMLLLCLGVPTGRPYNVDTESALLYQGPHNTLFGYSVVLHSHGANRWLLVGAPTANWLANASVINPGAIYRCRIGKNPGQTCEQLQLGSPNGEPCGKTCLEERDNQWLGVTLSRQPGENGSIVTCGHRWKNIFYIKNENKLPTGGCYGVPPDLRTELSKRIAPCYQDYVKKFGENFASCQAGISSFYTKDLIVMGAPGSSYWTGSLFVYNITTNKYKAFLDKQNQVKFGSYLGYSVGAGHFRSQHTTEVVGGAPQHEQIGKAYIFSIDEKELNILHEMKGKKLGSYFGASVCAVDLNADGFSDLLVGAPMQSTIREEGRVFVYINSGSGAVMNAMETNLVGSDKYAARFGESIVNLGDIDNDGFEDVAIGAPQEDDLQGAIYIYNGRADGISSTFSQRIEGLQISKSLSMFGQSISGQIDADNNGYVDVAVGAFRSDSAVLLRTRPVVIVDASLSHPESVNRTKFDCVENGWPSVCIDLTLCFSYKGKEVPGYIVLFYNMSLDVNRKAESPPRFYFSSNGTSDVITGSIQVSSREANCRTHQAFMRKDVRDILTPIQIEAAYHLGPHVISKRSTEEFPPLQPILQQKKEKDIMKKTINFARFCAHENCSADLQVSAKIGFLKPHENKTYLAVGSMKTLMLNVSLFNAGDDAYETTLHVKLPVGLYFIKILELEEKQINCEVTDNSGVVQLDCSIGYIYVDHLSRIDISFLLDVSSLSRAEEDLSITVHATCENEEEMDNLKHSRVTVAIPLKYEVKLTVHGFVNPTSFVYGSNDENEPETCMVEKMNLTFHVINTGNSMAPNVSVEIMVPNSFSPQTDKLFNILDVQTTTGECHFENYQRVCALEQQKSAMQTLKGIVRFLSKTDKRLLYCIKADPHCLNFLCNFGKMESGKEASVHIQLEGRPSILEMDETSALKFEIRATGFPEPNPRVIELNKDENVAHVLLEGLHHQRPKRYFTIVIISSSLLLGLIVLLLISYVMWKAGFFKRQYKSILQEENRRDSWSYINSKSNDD

As usually defined, the IC50 is the point on the concentration scale where inhibition reaches its midpoint. What is called clearance is a measure of how efficiently the substance is removed, as volume per time. A high value points to a high capacity for elimination. The bioavailability is dose-corrected exposure relative to a reference, in per cent. A word on the half-life: it is the time in which the quantity being followed falls by half. A higher half-life goes with slow decline. Broadly, the fraction unbound is free concentration divided by total concentration. By inhibition is commonly meant the change of the read-out against control, counted positive when it falls. Take `Cc1ccccc1Nc1nc2ccc(CC(=O)N3C[C@@H](F)C[C@H]3CO[C@H]3CC[C@H](C(=O)O)CC3)cc2o1`: the half-inhibitory concentration (IC50) on Integrin alpha-4/beta-1 [1] was 2.8 nM; at Integrin alpha-4/beta-1 [2], 45 nM. For the same compound, in data set [3], the concentration at 0.25 h is 373 ng/mL. The clearance (in “in vivo”; in data set [6]) was 12.2 mL/min/kg throughout. The bioavailability in data set [4] was determined as 24%. The half-life in data set [5] is 48 min. Also, the Vd in data set [7] amounted to 0.317 L/kg. The fraction unbound in data set [8] was 0.03. In data set [9], this compound gave an inhibition of 46%.
